Calls of active or inactive are those of the source.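 The calls were made as follows: active = a clear dose-dependent boost of the acetylcholine calcium response in rat M2 cells, with a fitted potency; inactive = the rest.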
Target: Muscarinic acetylcholine receptor M2 (Rattus norvegicus) (UniProt P10980)
Assay: potentiation of ACh at rat M2 – CHO Gqi5 cells, calcium fluorescence, counter-screen for M4 PAM project, dose response (AID 588748)
Conditions: CHO rM2/Gqi5 calcium mobilization, PAM mode, FDSS
How it was run: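 Material: rat M2/Gqi5 CHO cells; reagent: acetylcholine at EC20, followed by acetylcholine at EC80; times: compound 144 s before EC20 ACh, EC80 ACh 86 s later, 37 °C; detection: Fluo-4 fluorescence of calcium mobilization; measure: EC50 and percent ACh max response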

Chain of Muscarinic acetylcholine receptor M2 (Rattus norvegicus) (P10980 whole entry, looked up): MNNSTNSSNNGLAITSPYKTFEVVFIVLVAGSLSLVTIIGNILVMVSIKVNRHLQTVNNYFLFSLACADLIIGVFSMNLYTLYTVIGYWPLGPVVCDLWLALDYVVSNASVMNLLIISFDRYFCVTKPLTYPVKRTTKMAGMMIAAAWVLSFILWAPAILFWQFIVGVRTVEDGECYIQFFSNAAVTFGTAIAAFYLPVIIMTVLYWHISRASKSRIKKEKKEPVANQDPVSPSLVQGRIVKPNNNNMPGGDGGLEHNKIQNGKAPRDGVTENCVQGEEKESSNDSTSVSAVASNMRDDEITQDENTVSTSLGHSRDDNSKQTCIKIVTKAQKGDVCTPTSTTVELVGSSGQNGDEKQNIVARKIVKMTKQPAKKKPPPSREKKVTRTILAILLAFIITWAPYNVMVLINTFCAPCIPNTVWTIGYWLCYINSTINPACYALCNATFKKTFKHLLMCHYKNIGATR

## Cc1nc2sc(C(=O)NCCc3ccncc3)c(N)c2c(C)c1Cl
At 30 µM (top of the series)
  percent of ACh max response: inactive

## Cc1nc2sc(C(=O)NCc3cccnc3)c(N)c2c(C)c1Cl
At 45.3 µM (top of the series)
  percent of ACh max response: inactive

## Cc1nc2sc(C(=O)NCc3ccncn3)c(N)c2c(C)c1Cl
At 30 µM (top of the series)
  percent of ACh max response: inactive

## Cc1nc2sc(C(=O)NCc3ccccc3)c(N)c2c(C)c1Cl
At 37.4 µM (top of the series)
  percent of ACh max response: inactive

## Cc1nc2sc(C(=O)NC3CC3)c(N)c2c(C)c1Cl
  EC50: 640 nM

## Cc1nc2sc(C(=O)NCc3nccs3)c(N)c2c(C)c1Cl
At 30 µM (top of the series)
  percent of ACh max response: inactive

## Cc1nc2sc(C(=O)NCc3ccc4c(c3)OCO4)c(N)c2c(C)c1Cl
At 36.8 µM (top of the series)
  percent of ACh max response: inactive

## Cc1nc2sc(C(=O)NCc3ccncc3)c(N)c2c(C)c1Cl
At 45.3 µM (top of the series)
  percent of ACh max response: inactive

## Cc1nc2sc(C(=O)NCc3cccc(F)c3F)c(N)c2c(C)c1Cl
At 30 µM (top of the series)
  percent of ACh max response: inactive

— PubChem BioAssay AID588748 (Vanderbilt Specialized Chemistry Center, 2011)
